Assay results taken from ChEMBL document CHEMBL4673404, “Covalent Inhibition of Wild-Type HIV-1 Reverse Transcriptase Using a Fluorosulfate Warhead” (ACS Med Chem Lett, 2021).

Target: not listed separately
Assay: Covalent inhibition of HIV-1 reverse transcriptase Tyr181Cys mutant
Design: species or system Human immunodeficiency virus 1
Details: not given

**Q.** With `N#Cc1cc(Cl)cc(Oc2ccc(OS(=O)(=O)F)cc2OCCn2ccc(=O)[nH]c2=O)c1` as the molecule, how does the IC50 read?
**A.** Its IC50 is 0.045 µM.

**Q.** Which IC50 does the source give for `N#Cc1cc2c(Oc3ccc(OS(=O)(=O)F)cc3OCCn3ccc(=O)[nH]c3=O)cc(Cl)cn2c1` here?
**A.** Its IC50 is 0.041 µM.

**Q.** With `Cn1c(=O)ccn(CCOc2cc(OS(=O)(=O)F)ccc2Oc2cccn3cc(C#N)cc23)c1=O` as the molecule, how does the IC50 read?
**A.** Its IC50 is 0.202 µM.

**Q.** Which IC50 does the source give for `N#Cc1cc2c(Oc3ccc(OS(=O)(=O)F)cc3OCCn3ccc(=O)[nH]c3=O)cc(F)cn2c1` here?
**A.** Its IC50 is 0.063 µM.

Target: T1, Human immunodeficiency virus type 1 reverse transcriptase (Human immunodeficiency virus 1, UniProt Q72547)
Assay: Covalent inhibition of recombinant wild type HIV-1 reverse transcriptase using poly(rA)350/oligo(dT)16 as template/primer preincubated followed by substrate addition measured after 30 mins by pico-green reagent based fluorescence analysis
Details: not given

**Q.** With `Cn1c(=O)ccn(CCOc2cc(OS(=O)(=O)F)ccc2Oc2cc(Cl)cc(C#N)c2)c1=O` as the molecule, how does the IC50 read?
**A.** The IC50 was 0.246 µM.

**Q.** With `N#Cc1cc(Cl)cc(Oc2ccc(S(=O)(=O)F)cc2OCCn2ccc(=O)[nH]c2=O)c1` as the molecule, how does the IC50 read?
**A.** Its IC50 is 5 µM.

**Q.** For `N#Cc1cc(Cl)cc(Oc2ccc(OS(=O)(=O)F)cc2OCCn2ccc(=O)[nH]c2=O)c1`, which IC50 is on record?
**A.** The IC50 was 0.103 µM.

**Q.** Which IC50 does the source give for `N#Cc1ccc2c(Oc3ccc(OS(=O)(=O)F)cc3OCCn3ccc(=O)[nH]c3=O)cc(Cl)cc2c1` here?
**A.** The IC50 was 0.0147 µM.

**Q.** For `N#Cc1cc(Cl)cc(Oc2cc(OS(=O)(=O)F)ccc2Cl)c1`, which IC50 is on record?
**A.** The IC50 was 0.833 µM.

**Q.** Which IC50 does the source give for `N#Cc1cc2c(Oc3ccc(OS(=O)(=O)F)cc3OCCn3ccc(=O)[nH]c3=O)cc(Cl)cn2c1` here?
**A.** The IC50 was 0.0424 µM.

**Q.** For `N#C/C=C/c1cc(Cl)cc(Oc2ccc(OS(=O)(=O)F)cc2OCCn2ccc(=O)[nH]c2=O)c1`, which IC50 is on record?
**A.** The IC50 was 0.119 µM.

**Q.** Which IC50 does the source give for `N#C/C=C/c1cc(F)cc(Oc2ccc(OS(=O)(=O)F)cc2OCCn2ccc(=O)[nH]c2=O)c1` here?
**A.** The IC50 was 0.15 µM.

**Q.** With `Cn1c(=O)ccn(CCOc2cc(OS(=O)(=O)F)ccc2Oc2cccn3cc(C#N)cc23)c1=O` as the molecule, how does the IC50 read?
**A.** The IC50 was 0.164 µM.

**Q.** With `N#Cc1cc(Cl)cc(Oc2ccc(OS(=O)(=O)F)cc2Cl)c1` as the molecule, how does the IC50 read?
**A.** The IC50 was 4.9 µM.

**Q.** For `N#Cc1ccc2c(Oc3ccc(OS(=O)(=O)F)cc3OCCn3ccc(=O)[nH]c3=O)cccc2c1`, which IC50 is on record?
**A.** Its IC50 is 0.0823 µM.

**Q.** With `N#Cc1cc2c(Oc3ccc(OS(=O)(=O)F)cc3OCCn3ccc(=O)[nH]c3=O)cc(F)cn2c1` as the molecule, how does the IC50 read?
**A.** The IC50 was 0.064 µM.

**Q.** With `Cn1c(=O)ccn(CCOc2cc(S(=O)(=O)F)ccc2Oc2cc(Cl)cc(C#N)c2)c1=O` as the molecule, how does the IC50 read?
**A.** Its IC50 is 0.375 µM.

**Q.** Which IC50 does the source give for `Cc1cc(/C=C/C#N)cc(C)c1Nc1ccnc(Nc2ccc(C#N)cc2)n1` [RILPIVIRINE] here?
**A.** The IC50 was 0.038 µM.

Tested on: not listed separately
Assay: Cytotoxicity against human MT2 cells assessed as cell growth inhibition after 5 days by MTT assay
Type: cell-based
Details: time 5 day
Procedure, shortened: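 Human MT-2 T-cells were used in the same assay as the HIV-1 IIIB infection-protection test. CC50 was taken as the concentration inhibiting MT-2 cell growth by 50%, with measurements in triplicate.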

**Q.** With `N#C/C=C/c1cc(Cl)cc(Oc2ccc(Cl)cc2OCCn2ccc(=O)[nH]c2=O)c1` as the molecule, how does the CC50 at 120 h read?
**A.** Its CC50 at 120 h is 10 µM.

**Q.** For `N#Cc1cc(Cl)cc(Oc2cc(OS(=O)(=O)F)ccc2OCCn2ccc(=O)[nH]c2=O)c1`, which CC50 at 120 h is on record?
**A.** The CC50 at 120 h was 100 µM.

**Q.** Which CC50 at 120 h does the source give for `Cn1c(=O)ccn(CCOc2cc(OS(=O)(=O)F)ccc2Oc2cc(Cl)cc(C#N)c2)c1=O` here?
**A.** Its CC50 at 120 h is 40 µM.

**Q.** Which CC50 at 120 h does the source give for `N#Cc1cc(Cl)cc(Oc2ccc(S(=O)(=O)F)cc2OCCn2ccc(=O)[nH]c2=O)c1` here?
**A.** The CC50 at 120 h was 90 µM.

**Q.** With `N#Cc1cc(Cl)cc(Oc2ccc(OS(=O)(=O)F)cc2OCCn2ccc(=O)[nH]c2=O)c1` as the molecule, how does the CC50 at 120 h read?
**A.** The CC50 at 120 h was 66 µM.

**Q.** With `N#Cc1ccc2c(Oc3ccc(OS(=O)(=O)F)cc3OCCn3ccc(=O)[nH]c3=O)cc(Cl)cc2c1` as the molecule, how does the CC50 at 120 h read?
**A.** Its CC50 at 120 h is 15 µM.

**Q.** Which CC50 at 120 h does the source give for `N#Cc1cc(Cl)cc(Oc2cc(OS(=O)(=O)F)ccc2Cl)c1` here?
**A.** Its CC50 at 120 h is 78 µM.

**Q.** With `N#Cc1cc2c(Oc3ccc(OS(=O)(=O)F)cc3OCCn3ccc(=O)[nH]c3=O)cc(Cl)cn2c1` as the molecule, how does the CC50 at 120 h read?
**A.** Its CC50 at 120 h is 26 µM.

**Q.** Which CC50 at 120 h does the source give for `N#C/C=C/c1cc(Cl)cc(Oc2ccc(OS(=O)(=O)F)cc2OCCn2ccc(=O)[nH]c2=O)c1` here?
**A.** The CC50 at 120 h was 45 µM.

**Q.** With `N#C/C=C/c1cc(F)cc(Oc2ccc(OS(=O)(=O)F)cc2OCCn2ccc(=O)[nH]c2=O)c1` as the molecule, how does the CC50 at 120 h read?
**A.** Its CC50 at 120 h is 42 µM.

**Q.** Which CC50 at 120 h does the source give for `Cn1c(=O)ccn(CCOc2cc(OS(=O)(=O)F)ccc2Oc2cccn3cc(C#N)cc23)c1=O` here?
**A.** The CC50 at 120 h was 75 µM.

**Q.** For `N#Cc1cc(Cl)cc(Oc2ccc(OS(=O)(=O)F)cc2Cl)c1`, which CC50 at 120 h is on record?
**A.** Its CC50 at 120 h is 50 µM.

**Q.** For `N#Cc1ccc2c(Oc3ccc(OS(=O)(=O)F)cc3OCCn3ccc(=O)[nH]c3=O)cccc2c1`, which CC50 at 120 h is on record?
**A.** Its CC50 at 120 h is 62 µM.

**Q.** With `N#Cc1cc2c(Oc3ccc(OS(=O)(=O)F)cc3OCCn3ccc(=O)[nH]c3=O)cc(F)cn2c1` as the molecule, how does the CC50 at 120 h read?
**A.** The CC50 at 120 h was 55 µM.

**Q.** With `Cn1c(=O)ccn(CCOc2cc(S(=O)(=O)F)ccc2Oc2cc(Cl)cc(C#N)c2)c1=O` as the molecule, how does the CC50 at 120 h read?
**A.** The CC50 at 120 h was 60 µM.

**Q.** For `Cc1ccnc2c1NC(=O)c1cccnc1N2C1CC1` [NEVIRAPINE], which CC50 at 120 h is on record?
**A.** The CC50 at 120 h was over 100 µM.

**Q.** Which CC50 at 120 h does the source give for `Cc1cc(/C=C/C#N)cc(C)c1Nc1ccnc(Nc2ccc(C#N)cc2)n1` [RILPIVIRINE] here?
**A.** Its CC50 at 120 h is 8 µM.

Target: T1, Human immunodeficiency virus type 1 reverse transcriptase
Assay: Inhibition of recombinant wild type HIV-1 reverse transcriptase using poly(rA)350/oligo(dT)16 as template/primer preincubated for 1 hr followed by substrate addition measured after 30 mins by pico-green reagent based fluorescence analysis
Details: not given
Procedure, shortened: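 Recombinant wild-type HIV-1 RT preincubated 1 h with inhibitor or DMSO. Substrate of r(A)350 template and d(T)16 primer then added, 30 min at room temperature. Quenched with EDTA, product detected with PicoGreen by fluorescence (ex 485/em 520 nm). Triplicate runs, normalized to DMSO controls to give IC50.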

**Q.** Which IC50 does the source give for `N#C/C=C/c1cc(Cl)cc(Oc2ccc(Cl)cc2OCCn2ccc(=O)[nH]c2=O)c1` here?
**A.** Its IC50 is 0.003 µM.

Target: T1, Human immunodeficiency virus type 1 reverse transcriptase
Assay: Covalent inhibition of recombinant wild type HIV-1 reverse transcriptase using poly(rA)350/oligo(dT)16 as template/primer preincubated followed by substrate addition measured after 48 hrs by pico-green reagent based fluorescence analysis
Details: not given
Procedure, shortened: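 Recombinant WT HIV-1 RT preincubated with inhibitor or DMSO control (1 h for line 3, 48 h for line 4). Substrate solution with r(A)350 template and d(T)16 primer then added, reacted 30 min at room temperature, and quenched with EDTA. Product quantified with PicoGreen by fluorescence (ex 485, em 520 nm). Triplicate runs, normalized to DMSO controls to give IC50.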

**Q.** With `N#Cc1cc(Cl)cc(Oc2ccc(OS(=O)(=O)F)cc2OCCn2ccc(=O)[nH]c2=O)c1` as the molecule, how does the IC50 read?
**A.** Its IC50 is 0.163 µM.

**Q.** With `Cn1c(=O)ccn(CCOc2cc(OS(=O)(=O)F)ccc2Oc2cccn3cc(C#N)cc23)c1=O` as the molecule, how does the IC50 read?
**A.** The IC50 was 1.11 µM.

**Q.** Which IC50 does the source give for `N#Cc1cc2c(Oc3ccc(OS(=O)(=O)F)cc3OCCn3ccc(=O)[nH]c3=O)cc(F)cn2c1` here?
**A.** The IC50 was 0.429 µM.
